ChEMBL document CHEMBL4665669, “Novel tertiary sulfonamide derivatives containing benzimidazole moiety as potent anti-gastric cancer agents: Design, synthesis and SAR studies” (Eur J Med Chem, 2019)
Activity calls are given as the source filed them. The calls are words filed in the database; no cut-off is given here.

Tests used:
HGC-27 [1] = test: Induction of apoptosis in human HGC-27 cells assessed as cleavage of PARP at 0.5 to 1.5 umol/L after 48 hrs Western blot analysis; assay type: functional, cell-based; details: dose micromol/L 0.5-1.5, time 48.0 hrs
Procedure, shortened: (§1)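 Western blot. Cells were treated with compound concentrations or DMSO for 48 h, then lysed, and lysates were denatured, run on SDS-PAGE and transferred to nitrocellulose. After blocking in 5% skimmed milk, membranes were incubated with primary antibodies at 4 °C for 8 h, then secondary antibodies, with ECL detection.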

SGC-7901 [2] = test: Induction of apoptosis in human SGC-7901 cells assessed as cleavage of PARP at 0.5 to 1.5 umol/L after 48 hrs Western blot analysis; assay type: functional, cell-based; details: dose micromol/L 0.5-1.5, time 48.0 hrs; procedure, shortened: as §1
HGC-27 [3] = test: Inhibition of Ras/Raf/MEK/ERK signalling pathway in human HGC-27 cells assessed as downregulation of FoxO3a expression at 0.5 to 1.5 umol/L after 48 hrs by Western blot analysis; assay type: cell-based; details: dose micromol/L 0.5-1.5, time 48.0 hrs
Procedure, shortened: (§2)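 Cells treated with graded concentrations or DMSO for 48 h, then harvested and lysed. Lysates denatured, resolved by SDS-PAGE and transferred to nitrocellulose. Membranes blocked with 5% skimmed milk and probed with primary antibodies at 4 °C for 8 h, then with secondary antibodies. Bands detected by ECL.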

HGC-27 [4] = test: Inhibition of Ras/Raf/MEK/ERK signalling pathway in human HGC-27 cells assessed as effect on RAS level at 0.5 to 1.5 umol/L after 48 hrs by Western blot analysis; assay type: cell-based; details: dose micromol/L 0.5-1.5, time 48.0 hrs; procedure, shortened: as §2
SGC-7901 [5] = test: Inhibition of Ras/Raf/MEK/ERK signalling pathway in human SGC-7901 cells assessed as downregulation of c-Myc expression at 0.5 to 1.5 umol/L after 48 hrs by Western blot analysis; assay type: cell-based; details: dose micromol/L 0.5-1.5, time 48.0 hrs; procedure, shortened: as §2
SGC-7901 [6] = test: Induction of apoptosis in human SGC-7901 cells assessed as increase in nucleus concentration at 0.5 to 1.5 umol/L after 48 hrs by imaging analysis; assay type: functional, cell-based; details: dose micromol/L 0.5-1.5, time 48.0 hrs
MGC-803 [7] = test: Inhibition of Ras/Raf/MEK/ERK signalling pathway in human MGC-803 cells assessed as downregulation of FoxO3a expression at 0.5 to 1.5 umol/L after 48 hrs by Western blot analysis; assay type: cell-based; details: dose micromol/L 0.5-1.5, time 48.0 hrs; procedure, shortened: as §2
HGC-27 [8] = test: Induction of apoptosis in human HGC-27 cells assessed as cleavage of caspase-7 at 0.5 to 1.5 umol/L after 48 hrs Western blot analysis; assay type: functional, cell-based; details: dose micromol/L 0.5-1.5, time 48.0 hrs; procedure, shortened: as §1
SGC-7901 [9] = test: Induction of apoptosis in human SGC-7901 cells assessed as downregulation of Mcl-1 level at 0.5 to 1.5 umol/L after 48 hrs Western blot analysis; assay type: functional, cell-based; details: dose micromol/L 0.5-1.5, time 48.0 hrs; procedure, shortened: as §1
SGC-7901 [10] = test: Anticancer activity against human SGC-7901 cells assessed as inhibition of cell proliferation after 48 hrs by MTT assay; assay type: functional, cell-based
Procedure, shortened: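 MTT assay with 48 h compound exposure. MTT solution was then added and incubated 4 h at 37 °C, the supernatant discarded and formazan dissolved in DMSO, with absorbance read at 490 nm. IC50 values were calculated from three independent experiments, reported as mean SD.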

MGC-803 [11] = test: Induction of apoptosis in human MGC-803 cells after 48 hrs by flow cytometry analysis; assay type: functional, cell-based; details: dose micromol/L 0.5-1.5, time 48.0 hrs
MGC-803 [12] = test: Inhibition of Ras/Raf/MEK/ERK signalling pathway in human MGC-803 cells assessed as decrease in MEK1 phosphorylation after 48 hrs by Western blot analysis; assay type: cell-based; details: dose micromol/L 0.5-1.5, time 48.0 hrs; procedure, shortened: as §2
HGC-27 [13] = test: Inhibition of Akt/mTOR signalling pathway in human HGC-27 cells assessed as decrease in mTOR phosphorylation at Ser2448 residue at 0.5 to 1.5 umol/L after 48 hrs by Western blot analysis; assay type: cell-based; details: dose micromol/L 0.5-1.5, time 48.0 hrs; procedure, shortened: as §2
SGC-7901 [14] = test: Induction of apoptosis in human SGC-7901 cells induction of DNA fragmentation at 0.5 to 1.5 umol/L after 48 hrs by imaging analysis; assay type: functional, cell-based; details: dose micromol/L 0.5-1.5, time 48.0 hrs
HGC-27 [15] = test: Induction of apoptosis in human HGC-27 cells after 48 hrs by flow cytometry analysis; assay type: functional, cell-based; details: dose micromol/L 0.5-1.5, time 48.0 hrs
SGC-7901 [16] = test: Cell cycle arrest at M phase in human SGC-7901 cells assessed as upregulation of p-Histone-3 level at 0.5 to 1.5 umol/L after 48 hrs by Western blot analysis; assay type: functional, cell-based; details: dose micromol/L 0.5-1.5, time 48.0 hrs; procedure, shortened: as §1
HGC-27 [17] = test: Induction of apoptosis in human HGC-27 cells assessed as downregulation of c-IAP1 level at 0.5 to 1.5 umol/L after 48 hrs Western blot analysis; assay type: functional, cell-based; details: dose micromol/L 0.5-1.5, time 48.0 hrs; procedure, shortened: as §1
HGC-27 [18] = test: Induction of apoptosis in human HGC-27 cells assessed as increase in nucleus concentration at 0.5 to 1.5 umol/L after 48 hrs by imaging analysis; assay type: functional, cell-based; details: dose micromol/L 0.5-1.5, time 48.0 hrs
HGC-27 [19] = test: Induction of apoptosis in human HGC-27 cells assessed as upregulation of NOXA level at 0.5 to 1.5 umol/L after 48 hrs Western blot analysis; assay type: functional, cell-based; details: dose micromol/L 0.5-1.5, time 48.0 hrs; procedure, shortened: as §1
HGC-27 [20] = test: Inhibition of Ras/Raf/MEK/ERK signalling pathway in human HGC-27 cells assessed as decrease in ERK1/2 phosphorylation after 48 hrs by Western blot analysis; assay type: cell-based; details: dose micromol/L 0.5-1.5, time 48.0 hrs; procedure, shortened: as §2
MGC-803 [21] = test: Cell cycle arrest at M phase in human MGC-803 cells assessed as upregulation of p-Histone-3 level at 0.5 to 1.5 umol/L after 48 hrs by Western blot analysis; assay type: functional, cell-based; details: dose micromol/L 0.5-1.5, time 48.0 hrs; procedure, shortened: as §1
MGC-803 [22] = test: Induction of apoptosis in human MGC-803 cells assessed as downregulation of XIAP level at 0.5 to 1.5 umol/L after 48 hrs Western blot analysis; assay type: functional, cell-based; details: dose micromol/L 0.5-1.5, time 48.0 hrs; procedure, shortened: as §1
SGC-7901 [23] = test: Cell cycle arrest at G2 phase in human SGC-7901 cells assessed as downregulation of Cyclin B level at 0.5 to 1.5 umol/L after 48 hrs by Western blot analysis; assay type: functional, cell-based; details: dose micromol/L 0.5-1.5, time 48.0 hrs; procedure, shortened: as §1
MGC-803 [24] = test: Inhibition of Ras/Raf/MEK/ERK signalling pathway in human MGC-803 cells assessed as decrease in ERK1/2 phosphorylation after 48 hrs by Western blot analysis; assay type: cell-based; details: dose micromol/L 0.5-1.5, time 48.0 hrs; procedure, shortened: as §2
SGC-7901 [25] = test: Induction of apoptosis in human SGC-7901 cells assessed as downregulation of XIAP level at 0.5 to 1.5 umol/L after 48 hrs Western blot analysis; assay type: functional, cell-based; details: dose micromol/L 0.5-1.5, time 48.0 hrs; procedure, shortened: as §1
SGC-7901 [26] = test: Inhibition of Akt/mTOR signalling pathway in human SGC-7901 cells assessed as decrease in mTOR phosphorylation at Ser2448 residue at 0.5 to 1.5 umol/L after 48 hrs by Western blot analysis; assay type: cell-based; details: dose micromol/L 0.5-1.5, time 48.0 hrs; procedure, shortened: as §2

With COc1cc(N(Cc2nc3ccccc3[nH]2)S(=O)(=O)c2ccc(C)cc2)cc(OC)c1OC the Activity (HGC-27 [1]) was “Active”, the Activity (SGC-7901 [2]) was “Active” and the inhibition (HGC-27 [3]) was “Active”. The inhibition (HGC-27 [4]) was “inactive”, the inhibition (SGC-7901 [5]) was “Active” and the Activity (SGC-7901 [6]) was “Active”. For the same compound, the inhibition (MGC-803 [7]) was “Active”, the Activity (HGC-27 [8]) was “Active” and the Activity (SGC-7901 [9]) was “Active”. For the same compound, the Activity (SGC-7901 [10]) was “Dose-dependent effect”, the IC50 (SGC-7901 [10]; SGC-7901, 48 h) was 2300 nM and the Activity (MGC-803 [11]) was “Dose-dependent effect”. The inhibition (MGC-803 [12]) was “Dose-dependent effect”, the inhibition (HGC-27 [13]) was “Active” and the Activity (SGC-7901 [14]) was “Active”. For the same compound, the Activity (HGC-27 [15]) was “Dose-dependent effect”, the Activity (SGC-7901 [16]) was “Active” and the Activity (HGC-27 [17]) was “Active”. The Activity (HGC-27 [18]) was “Active”, the Activity (HGC-27 [19]) was “Active” and the inhibition (HGC-27 [20]) was “Dose-dependent effect”. For the same compound, the Activity (MGC-803 [21]) was “Active”, the Activity (MGC-803 [22]) was “Active” and the Activity (SGC-7901 [23]) was “Active”. For the same compound, the inhibition (MGC-803 [24]) was “Dose-dependent effect”, the Activity (SGC-7901 [25]) was “Active” and the inhibition (SGC-7901 [26]) was “Active”.
